Compound activity as filed in PubChem.
RAD52 inh = RAD52 (human) annealing inhibition; actives 0.46% (n = 360,000); inhibition, % at 18.7 µM; recombinant RAD52 DNA annealing, FRET fluorescence; AID 651710;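 active = every replicate showing at least 50% inhibition; inconclusive = mean inhibition at least 50% but not in every replicate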
AF4-AF9 inh = inhibitors of human MLL-AF4/AF9 interaction; AlphaScreen, biotin-AF4 peptide binding to FLAG-AF9; inhibition, % at 10 µM; actives 0.47% (n = 350,000);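 active = every replicate reaching a set inhibition limit, whatever the replicate mean, cut at about 25% in these data; inconclusive = mean inhibition reaches that limit but some replicates miss it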
RAD54 branch = inhibitors of human RAD54 branch migration; Q92698; RAD54 Holliday junction branch migration, FAM/BHQ fluorescence; inhibition, % at 10.4 µM; actives 0.14% (n = 360,000); AID 602329;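 active = mean normalized replicate activity at least 40 and at least half of replicates scoring 40 or more; inconclusive = only one of the two criteria met; inactive = mean below 40 and under half of replicates reaching 40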;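 also: inhibitors cause a drop in the FAM fluorescence signal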
S100A4 MyoIIA = blocks human S100A4 binding to myosin IIA peptide. P26447. S100A4/TAMRA-MyoIIA peptide fluorescence polarization. inhibition, % at 10.7 µM. actives 0.14% (n = 360,000);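 active = mean inhibition of at least 70% across replicates, with every replicate also reaching that level; inconclusive = mean inhibition reaches 70% but some replicates fall short; inactive = mean inhibition below 70%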
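Material: S100A4 monomer protein / Buffer or medium: 50 mM HEPES pH 7.2, 10 mM CaCl2, 100 mM KCl / Times: 5 min incubation before reading / Benchmarks: neutral control DMSO, positive control TFP / Reagent: labelled myosin peptide probe, 5 nM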
dFosB act = enhances mouse delta FosB homodimer DNA binding | P13346 | purified delta FosB, TAMRA-CDK5 oligo fluorescence polarization; percent of positive-control signal above neutral wells | activation, % at 25 µM | actives 0.99% (n = 340,000);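 active = mean activation above about 17%, with every replicate also reaching it, limit read from the data, passing the limit was not always enough; inconclusive = only one of the two conditions met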
Target sequence (P13346 whole entry, looked up): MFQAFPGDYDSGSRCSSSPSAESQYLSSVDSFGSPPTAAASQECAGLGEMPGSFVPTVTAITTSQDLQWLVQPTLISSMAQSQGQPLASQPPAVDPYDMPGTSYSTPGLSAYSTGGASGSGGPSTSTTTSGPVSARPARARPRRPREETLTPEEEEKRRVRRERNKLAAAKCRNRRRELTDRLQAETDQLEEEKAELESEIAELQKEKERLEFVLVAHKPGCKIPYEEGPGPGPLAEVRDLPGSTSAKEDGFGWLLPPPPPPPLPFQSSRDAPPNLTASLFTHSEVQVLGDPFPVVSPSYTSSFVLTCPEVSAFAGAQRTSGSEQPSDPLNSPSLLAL
RAD52 DNA ctr = counter-screen for RAD52 inhibitors: DNA binding compounds. shares compounds with RAD52 inh. Salmon sperm DNA/acridine orange FP displacement. AC50, µM. actives 8% (n = 1,000). AID 652128;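 active = fitted half-maximal concentration for signal loss at or below twice the highest dose tested, in every separate run, actives reach about 64 µM in these data; inconclusive = runs disagree, or flat partial signal loss, or poor fit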
Numbers stand for hits; – = inactive; ? = inconclusive; · = no result shown. Compounds with a hit are over-represented: about 1.5% of the library has one in this group of screens.

SMILES	RAD52 inh	AF4-AF9 inh	RAD54 branch	S100A4 MyoIIA	dFosB act	RAD52 DNA ctr
CC(C)CC#Cc1ccc([C@H]2[C@H](CO)N3CCCCN(C(=O)NC4CCCC4)C[C@@H]23)cc1	–	–	–	–	·	·
C[C@@H](c1ccccc1)N1C[C@H](COCc2ccccc2)Oc2cc(N3CC[C@@H](N(C)C)C3)ccc2S1(=O)=O	–	–	·	–	·	·
C[C@H]1CCCCO[C@H](CN(C)C(=O)CCCN(C)C)[C@@H](C)CN([C@@H](C)CO)C(=O)c2cc(NC(=O)C3CCCCC3)ccc2O1	–	–	–	–	·	·
O=C(NCC[C@H]1CC[C@@H](NC(=O)c2cnccn2)[C@@H](CO)O1)Nc1ccc(Cl)cc1	–	–	–	–	·	·
CN1CCN(c2ccc(NC(=O)c3ccc(-c4ccccc4F)o3)cc2)CC1	–	–	–	–	–	–
Cc1nn(CC(=O)NC(C)c2ccccc2)c(=O)c2ccccc12 (stereo unspecified)	·	·	–	·	–	·
CN(C)c1nc(N)c(C(=O)N=C(N)N)nc1Cl	88.2	–	–	–	–	–
CCN(CC)CCN(Cc1cc2cc3c(cc2[nH]c1=O)OCCO3)C(=S)NCCCN(C)C	54.4	–	–	–	–	–
O=C(Nc1ccc2nn(-c3ccccc3)nc2c1)c1ccc2c(c1)OCCO2	·	·	–	·	–	·
CN(C)CCN(C(=O)c1ccc2c(c1)CCCC2)c1nc2cc3c(cc2s1)OCCO3	72.5	37.1	–	–	?	–
O=C(NCC[C@H]1CC[C@H](NC(=O)c2cccnc2)[C@@H](CO)O1)Nc1ccc(F)cc1	–	–	–	–	·	·
COc1ccc2c3c(n(C)c2c1)[C@@H](CO)N(C(=O)C1CC1)CC31CCN(Cc2cccc(F)c2)CC1	–	?	·	–	·	·
CCN(CC)CCCNC(=O)c1[nH]c2ccccc2c1Sc1ccc(Cl)cc1	70	–	–	–	–	–
CC(C)N1CCc2c(sc(NC(=O)c3nc4ccccc4s3)c2C(N)=O)C1	68.3	–	·	–	–	–
COc1ccc(Nc2nc(OC)nc(OC)n2)cc1	–	–	–	–	–	·
CN1CCN(C2Cc3ccccc3Sc3ccc(Cl)cc32)CC1 (stereo unspecified)	53.9	–	–	–	–	–
CN(C)CCCN(C(=O)c1nc2ccccc2s1)c1nc2ccc(F)cc2s1	84.3	–	–	–	–	–
CCn1c(C)nc2cc(OC)ccc21	–	–	–	–	–	·
COc1ccc(Cl)c2sc(N(CCN(C)C)C(=O)c3ccc4c(c3)OCCO4)nc12	91.0	–	·	–	?	–
CN(C)CCNC(=O)c1cccc2nc3cccc(F)c3nc12	97.4	–	·	–	33.5	17.9µM
CN(C)CCCN(C(=O)c1cc2cc([N+](=O)[O-])ccc2s1)c1nc2cc3c(cc2s1)OCCO3	50.6	–	–	–	?	–
COc1cc2nc(N(CCCN(C)C)C(=O)c3ccc(S(=O)(=O)N4CCc5ccccc54)cc3)sc2cc1OC	69.9	–	–	–	–	–
